Measurements taken from ChEMBL document CHEMBL1146666, “N-[1-Aryl-2-(1-imidazolo)ethyl]-guanidine derivatives as potent inhibitors of the bovine mitochondrial F1F0 ATP hydrolase” (Bioorg Med Chem Lett, 2004).

Experiments:
[1] = target: T1, Mitochondrial complex V; ATP synthase (Bos taurus, UniProt P00829+P05630+P05631+P05632); test: Inhibitory activity against bovine mitochondrial F1F0 ATP hydrolase; type: protein-complex assay
[2] = target: T1, Mitochondrial complex V; ATP synthase; test: Inhibitory activity against bovine mitochondrial F1F0-ATP synthase; type: protein-complex assay
How it was run: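 Synthase direction read as the rise in A340 in a hexokinase:glucose-6-phosphate dehydrogenase coupled assay.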

T1 sequence (P05632 whole entry): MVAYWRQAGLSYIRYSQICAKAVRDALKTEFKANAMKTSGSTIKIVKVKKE
T1 sequence (P00829 whole entry): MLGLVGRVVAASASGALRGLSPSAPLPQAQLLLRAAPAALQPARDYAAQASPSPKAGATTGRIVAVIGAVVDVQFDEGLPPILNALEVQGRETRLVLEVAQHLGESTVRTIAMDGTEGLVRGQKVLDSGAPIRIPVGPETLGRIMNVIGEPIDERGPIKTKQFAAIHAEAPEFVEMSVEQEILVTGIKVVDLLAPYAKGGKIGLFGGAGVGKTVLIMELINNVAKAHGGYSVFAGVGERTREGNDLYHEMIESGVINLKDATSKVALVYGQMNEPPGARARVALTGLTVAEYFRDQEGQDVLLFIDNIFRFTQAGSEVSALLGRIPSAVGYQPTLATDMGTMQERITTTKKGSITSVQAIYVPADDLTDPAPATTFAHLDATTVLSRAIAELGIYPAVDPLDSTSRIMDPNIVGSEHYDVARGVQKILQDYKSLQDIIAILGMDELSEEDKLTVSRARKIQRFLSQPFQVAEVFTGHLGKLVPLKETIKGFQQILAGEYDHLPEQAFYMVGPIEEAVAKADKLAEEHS
T1 sequence (P05631 whole entry): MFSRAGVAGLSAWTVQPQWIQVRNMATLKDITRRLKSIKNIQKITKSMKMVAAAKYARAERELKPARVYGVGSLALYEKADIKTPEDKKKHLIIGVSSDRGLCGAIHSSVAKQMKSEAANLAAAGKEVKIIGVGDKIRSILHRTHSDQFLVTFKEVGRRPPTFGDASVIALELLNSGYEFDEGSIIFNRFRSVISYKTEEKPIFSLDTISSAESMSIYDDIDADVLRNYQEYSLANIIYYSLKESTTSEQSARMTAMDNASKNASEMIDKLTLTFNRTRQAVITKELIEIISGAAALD
T1 sequence (P05630 whole entry): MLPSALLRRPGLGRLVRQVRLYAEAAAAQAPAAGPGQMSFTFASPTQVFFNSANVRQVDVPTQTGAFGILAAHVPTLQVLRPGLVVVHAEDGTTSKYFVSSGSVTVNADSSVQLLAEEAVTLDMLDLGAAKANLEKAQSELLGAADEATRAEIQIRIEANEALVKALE

SMILES	IC50 [1]	IC50 [2]
Cc1ccc(C(Cn2ccnc2)OC(=S)Nc2ccc(Cl)cc2)c(C)c1 (configuration not stated)	31.4 µM	> 100 µM
N#CN/C(=N\C(Cn1ccnc1)c1ccc(Cl)cc1Cl)Nc1cccc(Cl)c1Cl (configuration not stated)	2.49 µM	> 100 µM
O=C(Nc1ccc(Cl)cc1Cl)OC(Cn1ccnc1)c1ccc(Cl)cc1Cl (configuration not stated)	6.77 µM	> 100 µM
CCC(=O)C(Nc1ccc(Cl)cc1)NC(Cn1ccnc1)c1ccc(Cl)cc1Cl (configuration not stated)	2.27 µM	> 100 µM
N#CN/C(=N/c1cccc(Cl)c1)NC(Cn1ccnc1)c1ccc(Cl)cc1Cl (configuration not stated)	9.17 µM	> 100 µM
N#CN/C(=N\C(Cn1ccnc1)c1ccc(Cl)cc1Cl)Nc1ccc(Cl)cc1 (configuration not stated)	8.8 µM	> 100 µM
S=C(Nc1ccc(Cl)cc1Cl)NC(Cn1ccnc1)c1ccc(Cl)cc1Cl (configuration not stated)	2.41 µM	> 100 µM
S=C(Nc1ccccc1)OC(Cn1ccnc1)c1ccc(Cl)cc1Cl (configuration not stated)	3.6 µM	> 100 µM
N#Cc1cccc(C(=O)C(Nc2ccc(Cl)cc2)NC(Cn2ccnc2)c2ccc(Cl)cc2Cl)c1 (stereo in doubt; form 1)	> 100 µM	> 100 µM

The remaining compounds from weak to strong by IC50 [1], led by results:

IC50 [1]	IC50 [2]	SMILES
2.23 µM	> 100 µM	N#CN=C(Nc1ccccc1Cl)NC(Cn1ccnc1)c1ccc(Cl)cc1Cl (configuration not stated)
0.71 µM	> 100 µM	N#CN/C(=N\C(Cn1ccnc1)c1cc(C(F)(F)F)ccc1C(F)(F)F)Nc1ccc(Cl)cc1Cl (configuration not stated)
0.66 µM	> 100 µM	Cc1ccc(NC(=S)OC(Cn2ccnc2)c2ccc(Cl)cc2Cl)cc1 (configuration not stated)
0.6 µM	> 100 µM	N#CN/C(=N/c1ccc(Cl)cc1Cl)NC(Cn1ccnc1)c1ccc(Cl)cc1Cl (configuration not stated)
0.43 µM	> 100 µM	S=C(Nc1ccc(Cl)cc1)OC(Cn1ccnc1)c1ccc(Cl)cc1Cl (configuration not stated)
0.28 µM	> 100 µM	N#Cc1ccc(C(=O)C(Nc2ccc(Cl)cc2)NC(Cn2ccnc2)c2ccc(Cl)cc2Cl)cc1 (configuration not stated)
0.23 µM	> 100 µM	Cc1ccc(NC(=S)OC(Cn2ccnc2)c2ccc(Cl)cc2Cl)c(C)c1 (configuration not stated)
0.082 µM	> 100 µM	O=C(c1ccc(Cl)cc1)C(Nc1ccc(Cl)cc1)NC(Cn1ccnc1)c1ccc(Cl)cc1Cl (configuration not stated)
0.033 µM		N#Cc1cccc(C(=O)C(Nc2ccc(Cl)cc2)NC(Cn2ccnc2)c2ccc(Cl)cc2Cl)c1 (stereo in doubt; 19a)
0.03 µM	> 100 µM	S=C(Nc1ccc(Cl)cc1Cl)OC(Cn1ccnc1)c1ccc(Cl)cc1Cl (configuration not stated)
